From ChEMBL document CHEMBL1139366, “Non-peptide macrocyclic histone deacetylase inhibitors” (J Med Chem, 2009)

Tests used:
[1] = target: Histone deacetylase (HDAC1 and HDAC2) (Homo sapiens, UniProt Q13547+Q92769); assay: Inhibition of HDAC1/2 from human HeLa cells nuclear extract by cell free fluorimetric assay; format: cell-based
[2] = target: T1, Histone deacetylase 8 (Homo sapiens, UniProt Q9BY41); assay: Inhibition of HDAC8 from human HeLa cells nuclear extract by cell free fluorimetric assay
T1 sequence (Q9BY41 whole entry): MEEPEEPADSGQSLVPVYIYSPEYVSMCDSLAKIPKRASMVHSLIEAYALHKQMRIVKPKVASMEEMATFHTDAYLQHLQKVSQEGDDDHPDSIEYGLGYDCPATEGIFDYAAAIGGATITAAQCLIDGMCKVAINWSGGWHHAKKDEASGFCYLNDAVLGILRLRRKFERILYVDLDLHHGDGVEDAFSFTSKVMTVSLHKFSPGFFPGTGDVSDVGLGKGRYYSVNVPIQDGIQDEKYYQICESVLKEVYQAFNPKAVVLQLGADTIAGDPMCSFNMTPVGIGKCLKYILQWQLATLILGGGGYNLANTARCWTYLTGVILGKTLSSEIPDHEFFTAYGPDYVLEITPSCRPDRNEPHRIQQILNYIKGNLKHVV

[3] = test system: SK-MES-1; assay: Cytotoxicity against human SKMES1 cells after 72 hrs by trypan blue exclusion assay; format: functional, cell-based; details: SK-MES-1, 72 h
[4] = test system: NCI-H69; assay: Cytotoxicity against human NCI-H69 cells after 72 hrs by trypan blue exclusion assay; format: functional, cell-based; details: NCI-H69, 72 h
[5] = test system: DU-145; assay: Cytotoxicity against human DU145 cells after 72 hrs by trypan blue exclusion assay; format: functional, cell-based; details: DU-145, 72 h
Summary of the method: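 DU-145 prostate cancer cells kept in recommended complete medium at 37 °C, 5% CO₂, passaged 24 h before dosing. Compounds taken from 10 mM DMSO stocks and diluted in DMSO plus fresh medium, final DMSO 0.1%; control wells got fresh medium only. Viability read by trypan blue staining after 72 h. EC₅₀ = concentration giving 50% loss of viability, from duplicate of four simultaneous experiments.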

[6] = Cytotoxicity against human primary lung fibroblasts after 72 hrs by trypan blue exclusion assay; format: ADME, cell-based; details: Fibroblast
[7] = test system: HMEC; assay: Cytotoxicity against HMEC after 72 hrs by trypan blue exclusion assay; format: ADME, cell-based; details: Homo sapiens

Row | SMILES | IC50 [1] | IC50 [2] | EC50 [3] | EC50 [4] | EC50 [5] | EC50 [6] | EC50 [7]
1 | CC[C@H]1OC(=O)[C@H](C)[C@@H](O[C@H]2C[C@@](C)(OC)[C@@H](O)[C@H](C)O2)[C@H](C)[C@@H](O[C@@H]2O[C@H](C)C[C@H](N(C)Cc3ccc(-c4cn(CCCCCC(=O)NO)nn4)cc3)[C@H]2O)[C@](C)(O)C[C@@H](C)CN(C)[C@H](C)[C@@H](O)[C@]1(C)O | 91.6 nM | 4.73 µM | 1.79 µM | 1.92 µM | 1.45 µM | > 10 µM | > 10 µM
2 | CC[C@H]1OC(=O)[C@H](C)[C@@H](O[C@H]2C[C@@](C)(OC)[C@@H](O)[C@H](C)O2)[C@H](C)[C@@H](O[C@@H]2O[C@H](C)C[C@H](N(C)Cc3ccc(-c4cn(CCCCCCCCCC(=O)NO)nn4)cc3)[C@H]2O)[C@](C)(OC)C[C@@H](C)C(=O)[C@H](C)[C@@H](O)[C@]1(C)O | 223.4 nM | – | – | – | – | – | –
3 | CC[C@H]1OC(=O)[C@H](C)[C@@H](O[C@H]2C[C@@](C)(OC)[C@@H](O)[C@H](C)O2)[C@H](C)[C@@H](O[C@@H]2O[C@H](C)C[C@H](N(C)Cc3ccc(-c4cn(CCCCCCCC(=O)NO)nn4)cc3)[C@H]2O)[C@](C)(O)C[C@@H](C)CN(C)[C@H](C)[C@@H](O)[C@]1(C)O | 58.9 nM | 7.13 µM | 4.89 µM | 4.56 µM | 5.89 µM | > 10 µM | > 10 µM
4 | CC[C@H]1OC(=O)[C@H](C)[C@@H](O)[C@H](C)[C@@H](O[C@@H]2O[C@H](C)C[C@H](N(C)Cc3ccc(-c4cn(CCCCCC(=O)NO)nn4)cc3)[C@H]2O)[C@](C)(O)C[C@@H](C)CN(C)[C@H](C)[C@@H](O)[C@]1(C)O | 88.8 nM | 3.74 µM | 1.68 µM | 1.77 µM | 1.24 µM | > 10 µM | > 10 µM
5 | CC[C@H]1OC(=O)[C@H](C)[C@@H](O[C@H]2C[C@@](C)(OC)[C@@H](O)[C@H](C)O2)[C@H](C)[C@@H](O[C@@H]2O[C@H](C)C[C@H](N(C)Cc3ccc(-c4cn(CCCCCCCCCC(=O)NO)nn4)cc3)[C@H]2O)[C@](C)(O)C[C@@H](C)CN(C)[C@H](C)[C@@H](O)[C@]1(C)O | 226.7 nM | – | – | – | – | – | –
6 | CC[C@H]1OC(=O)[C@H](C)[C@@H](O[C@H]2C[C@@](C)(OC)[C@@H](O)[C@H](C)O2)[C@H](C)[C@@H](O[C@@H]2O[C@H](C)C[C@H](N(C)Cc3ccc(-c4cn(CCCCCC(=O)NO)nn4)cc3)[C@H]2O)[C@](C)(OC)C[C@@H](C)C(=O)[C@H](C)[C@@H](O)[C@]1(C)O | 37 nM | – | 2.15 µM | 2.67 µM | 2.98 µM | > 10 µM | > 10 µM
7 | CC[C@H]1OC(=O)[C@H](C)[C@@H](O[C@H]2C[C@@](C)(OC)[C@@H](O)[C@H](C)O2)[C@H](C)[C@@H](O[C@@H]2O[C@H](C)C[C@H](N(C)Cc3ccc(-c4cn(CCCCCCCCC(=O)NO)nn4)cc3)[C@H]2O)[C@](C)(OC)C[C@@H](C)C(=O)[C@H](C)[C@@H](O)[C@]1(C)O | 169.8 nM | – | 7.12 µM | 7.29 µM | 8.14 µM | > 10 µM | > 10 µM
8 | CC[C@H]1OC(=O)[C@H](C)[C@@H](O)[C@H](C)[C@@H](O[C@@H]2O[C@H](C)C[C@H](N(C)Cc3ccc(-c4cn(CCCCCC(=O)NO)nn4)cc3)[C@H]2O)[C@](C)(OC)C[C@@H](C)C(=O)[C@H](C)[C@@H](O)[C@]1(C)O | 44.3 nM | – | 1.95 µM | 1.92 µM | 3.29 µM | > 10 µM | > 10 µM
9 | CC[C@H]1OC(=O)[C@H](C)[C@@H](O[C@H]2C[C@@](C)(OC)[C@@H](O)[C@H](C)O2)[C@H](C)[C@@H](O[C@@H]2O[C@H](C)C[C@H](N(C)Cc3ccc(-c4cn(CCCCCCCC(=O)NO)nn4)cc3)[C@H]2O)[C@](C)(OC)C[C@@H](C)C(=O)[C@H](C)[C@@H](O)[C@]1(C)O | 55.6 nM | – | 4.89 µM | 5.67 µM | 6.97 µM | > 10 µM | > 10 µM
10 | CC[C@H]1OC(=O)[C@H](C)[C@@H](O)[C@H](C)[C@@H](O[C@@H]2O[C@H](C)C[C@H](N(C)Cc3ccc(-c4cn(CCCCCCCC(=O)NO)nn4)cc3)[C@H]2O)[C@](C)(OC)C[C@@H](C)C(=O)[C@H](C)[C@@H](O)[C@]1(C)O | 123 nM | – | 4.45 µM | 5.09 µM | 5.78 µM | > 10 µM | > 10 µM
11 | CC[C@H]1OC(=O)[C@H](C)[C@@H](O)[C@H](C)[C@@H](O[C@@H]2O[C@H](C)C[C@H](N(C)Cc3ccc(-c4cn(CCCCCCCC(=O)NO)nn4)cc3)[C@H]2O)[C@](C)(O)C[C@@H](C)CN(C)[C@H](C)[C@@H](O)[C@]1(C)O | 72.4 nM | 6.78 µM | 4.67 µM | 3.99 µM | 5.68 µM | > 10 µM | > 10 µM
12 | CC[C@H]1OC(=O)[C@H](C)[C@@H](O[C@H]2C[C@@](C)(OC)[C@@H](O)[C@H](C)O2)[C@H](C)[C@@H](O[C@@H]2O[C@H](C)C[C@H](N(C)Cc3ccc(-c4cn(CCCCCCCCC(=O)NO)nn4)cc3)[C@H]2O)[C@](C)(O)C[C@@H](C)CN(C)[C@H](C)[C@@H](O)[C@]1(C)O | 145.5 nM | 11.1 µM | 7.54 µM | 8.45 µM | > 10 µM | > 10 µM | > 10 µM
13 | CC[C@H]1OC(=O)[C@H](C)[C@@H](O[C@H]2C[C@@](C)(OC)[C@@H](O)[C@H](C)O2)[C@H](C)[C@@H](O[C@@H]2O[C@H](C)C[C@H](N(C)Cc3ccc(NC(=O)CCCCCCC(=O)NO)cc3)[C@H]2O)[C@](C)(O)C[C@@H](C)CN(C)[C@H](C)[C@@H](O)[C@]1(C)O [AZITHROMYCINARYLALKYLHYDROXAMIC ACID] | 107.1 nM | – | – | – | > 25 µM | – | –
14 | CC[C@H]1OC(=O)[C@H](C)[C@@H](O)[C@H](C)[C@@H](O[C@@H]2O[C@H](C)C[C@H](N(C)Cc3ccc(NC(=O)CCCCCCC(=O)NO)cc3)[C@H]2O)[C@](C)(O)C[C@@H](C)CN(C)[C@H](C)[C@@H](O)[C@]1(C)O [DESCLASINOSE AZITHROMYCINARYLALKYL HYDROXAMATE] | 109.8 nM | – | – | – | < 25 µM | – | –
15 | O=C(CCCCCCC(=O)Nc1ccccc1)NO [VORINOSTAT] | – | – | – | – | 2.12 µM | – | –
